Results reported in publication PMC3678535 (Biochemistry, 2013).
Where “and” joins values, the source holds several entries; their conditions need not be identical. Identical values can stand only once. Like-named read-outs stand apart in the source and are kept apart here.

How the values were obtained:
iNOS [1] = biological target: T1, iNOS (Mus musculus, UniProt P29477); test: Ferric difference spectral binding assay; set-up: species or system murine
Method in brief: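 Murine iNOS (E. coli-expressed, purified), 5 μM, in 100 mM HEPES pH 7.5 with 10 μM H4B, scanned 380–500 nm against a HEPES/H4B blank. […] Test compound titrated at 0.1–1 mM final, additions kept under 5% volume. Ks from Michaelis-Menten fit of concentration vs absorbance difference (local maximum minus minimum).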

murine iNOS [2] = biological target: T2, murine iNOS (Mus musculus, UniProt P29477); test: Inhibition of NO production; type: biochemical; settings: 10 μM L-arginine, unit printed in cell/text as mM
iNOS [3] = biological target: T1, iNOS; test: NO production measured with the Griess reagent, longer incubations; type: biochemical, murine; settings: incubations of 1, 2, 6, 12 and 24 hours
Method in brief: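 Purified murine iNOS (E. coli-expressed), 100 nM, incubated 1, 2, 6, 12 and 24 h with test compound at various concentrations, 100 μM NADPH and 10 μM H4B in 100 mM HEPES, 10% glycerol, pH 7.5. Lactate dehydrogenase added to oxidize leftover NADPH, then Griess reagents added. Nitrite/nitrate read by absorbance at 540 nm.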

[4] = cited from earlier work
iNOS [5] = biological target: T1, iNOS; test: Substrate uncoupling: NADPH consumption versus NO production; type: biochemical, murine; settings: 20 μM arginine, 20 μM NHA, 100 μM NMOA, 100 μM NHMA
murine iNOS [6] = biological target: T2, murine iNOS; test: NO production, hemoglobin capture assay; type: biochemical
rat nNOS = rat nNOS (Rattus norvegicus, UniProt P29476); test: NO production, hemoglobin capture assay; type: biochemical; settings: for Km: NO production, 22 °C, pH 7.5
rat nNOS, sequence (P29476 whole entry): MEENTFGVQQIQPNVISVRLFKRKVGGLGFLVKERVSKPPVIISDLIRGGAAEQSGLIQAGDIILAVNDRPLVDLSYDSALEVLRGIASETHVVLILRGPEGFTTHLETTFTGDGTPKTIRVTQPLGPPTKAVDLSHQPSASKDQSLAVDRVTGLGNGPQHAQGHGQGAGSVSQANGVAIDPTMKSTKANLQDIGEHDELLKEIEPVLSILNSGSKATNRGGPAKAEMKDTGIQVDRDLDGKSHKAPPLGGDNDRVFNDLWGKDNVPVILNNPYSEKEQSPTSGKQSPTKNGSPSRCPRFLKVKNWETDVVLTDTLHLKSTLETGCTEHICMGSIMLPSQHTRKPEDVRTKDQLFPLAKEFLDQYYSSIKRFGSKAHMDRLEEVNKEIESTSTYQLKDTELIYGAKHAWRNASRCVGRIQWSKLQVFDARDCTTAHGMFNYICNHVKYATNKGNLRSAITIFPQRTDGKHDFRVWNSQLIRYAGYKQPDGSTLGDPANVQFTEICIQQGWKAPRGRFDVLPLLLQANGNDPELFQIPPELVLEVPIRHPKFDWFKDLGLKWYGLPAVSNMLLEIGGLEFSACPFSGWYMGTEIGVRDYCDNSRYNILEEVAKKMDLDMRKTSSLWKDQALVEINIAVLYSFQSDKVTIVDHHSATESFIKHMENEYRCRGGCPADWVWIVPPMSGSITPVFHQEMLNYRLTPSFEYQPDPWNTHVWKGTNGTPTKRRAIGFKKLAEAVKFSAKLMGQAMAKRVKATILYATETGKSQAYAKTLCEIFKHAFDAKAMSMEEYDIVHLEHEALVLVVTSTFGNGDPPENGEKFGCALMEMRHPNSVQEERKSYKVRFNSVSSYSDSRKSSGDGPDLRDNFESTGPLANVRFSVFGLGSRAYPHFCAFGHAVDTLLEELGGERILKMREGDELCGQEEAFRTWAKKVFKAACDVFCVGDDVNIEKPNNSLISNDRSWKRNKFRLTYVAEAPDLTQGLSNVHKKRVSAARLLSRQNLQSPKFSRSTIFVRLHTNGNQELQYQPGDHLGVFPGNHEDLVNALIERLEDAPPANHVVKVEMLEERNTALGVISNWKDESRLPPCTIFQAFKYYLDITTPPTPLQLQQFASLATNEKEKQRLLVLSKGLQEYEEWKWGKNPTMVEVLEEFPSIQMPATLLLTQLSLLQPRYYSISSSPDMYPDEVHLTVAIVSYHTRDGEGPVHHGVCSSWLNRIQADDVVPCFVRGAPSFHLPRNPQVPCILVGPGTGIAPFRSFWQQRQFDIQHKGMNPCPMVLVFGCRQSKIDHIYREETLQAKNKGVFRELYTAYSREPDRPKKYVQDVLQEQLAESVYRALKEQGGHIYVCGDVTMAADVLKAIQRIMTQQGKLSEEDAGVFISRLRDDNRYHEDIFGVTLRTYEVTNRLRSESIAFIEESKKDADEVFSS

NOS = settings: cited from earlier work
iNOS [7] = biological target: T1, iNOS; test: One-carbon metabolite of [14C]-NMOA-iNOS reaction; type: biochemical, murine; settings: MeOX/FDH conversion, scintillation counting
Methanol oxidase (MeOX) = settings: depending on the O2 concentration; cited from earlier work
[8] = read-out: Ks (spectral binding constant), imidazole displacement

For `CN(CCC[C@H](N)C(=O)O)C(=N)NO` [MHA, N^δ-methyl- N^ω-hydroxy-L-arginine], the Kd (iNOS [1]; read-out: Ks (spectral binding constant), unit printed in cell/text as mM) was > 10 mM, the Ki (murine iNOS [2]) was > 10 mM and the “NO production (Griess reagent)” value (iNOS [3]) was “absence of NO production”.

For `CCONC(=N)NCCC[C@H](N)C(=O)O` [NEOA, N^ω-ethoxy-L-arginine], the Kd (iNOS [1]; [8]) was 0.12 ± 0.013 mM and the “NO production (Griess reagent)” value (iNOS [3]) was “absence of NO production”.

For `N=C(NO)NCCC[C@H](N)C(=O)O` [NHA, N^ω-hydroxy-L-arginine, reference compound], the pKa [4] is given as 8.5, the “NADPH:NO (moles of NADPH consumed per mole of NO formed)” value (iNOS [5]) is given as 0.7 ± 0.3 and the kcat (murine iNOS [6]) is given as 0.267 ± 0.033 s⁻¹. It also gave a Km (murine iNOS [6]; NO production, 22 °C, pH 7.5) of 0.022 ± 0.005 mM, a Kd (iNOS [1]; [8]) of 0.029 ± 0.004 mM and a kcat (rat nNOS) of 0.217 ± 0.067 s⁻¹. The Km (rat nNOS) was 5.7 ± 2.1 µM.

For `CN(O)C(=N)NCCC[C@H](N)C(=O)O` [NHMA, N^ω-hydroxy-N^ω-methyl-L-arginine], the “NADPH:NO (moles of NADPH consumed per mole of NO formed)” value (iNOS [5]) was 15 and 15.0 ± 2.7, the kcat (murine iNOS [6]) was 0.015 ± 0.0083 s⁻¹ and the “kcat, times lower compared to NHA” value (murine iNOS [6]) was “about 18 times”. The Km (murine iNOS [6]; NO production, 22 °C, pH 7.5) was 0.034 ± 0.006 mM, the Kd (iNOS [1]; [8]) was 0.034 ± 0.004 mM and the kcat (rat nNOS) was 0.0167 ± 0.0033 s⁻¹. For the same compound, the “kcat, times lower compared to NHA” value (rat nNOS) was ~13 times and the Km (rat nNOS) was 2 ± 0.4 µM.

In the case of `CN=C(N)NCCC[C@H](N)C(=O)O` [NMA, N^ω-Methyl-L-arginine], the kinact (NOS; inactivator of NOS) is given as 0.07 min⁻¹, the KI (inactivation) (NOS; read-out: KI (inactivation), inactivator of NOS) is given as 2.7 µM and the Ki (NOS; read-out: Ki (competitive inhibitor), competitive inhibitor of NOS) is given as 0.2 µM.

With `CON(C)C(=N)NCCC[C@H](N)C(=O)O` [NMMA, N^ω-methoxy-N^ω-methyl-L-arginine] the Kd (iNOS [1]; [8]) was 0.07 ± 0.005 mM and the “NO production (Griess reagent)” value (iNOS [3]) was “absence of NO production”.

With `CONC(=N)NCCC[C@H](N)C(=O)O` [NMOA, N^ω-methoxy-L-arginine] the “NADPH:NO (moles of NADPH consumed per mole of NO formed)” value (iNOS [5]) was 8 and 8.0 ± 1.5, the kcat (murine iNOS [6]) was 0.0783 ± 0.0217 s⁻¹ and the “kcat, times lower compared to NHA” value (murine iNOS [6]) was “about 4 times”. For the same compound, the Km (murine iNOS [6]; NO production, 22 °C, pH 7.5) was 0.088 ± 0.008 mM, the Kd (iNOS [1]; [8]) was 0.122 ± 0.02 mM and the kcat (rat nNOS) was 0.03 ± 0.0083 s⁻¹. The “kcat, times lower compared to NHA” value (rat nNOS) was ~7 times and the Km (rat nNOS) was 11 ± 2 µM.

With `[14CH3]ONC(=N)NCCC[C@H](N)C(=O)O` [[^14C]-NMOA, N^ω-[^14C]-methoxy-L-arginine] the One-carbon metabolite (iNOS [7]) was “methanol”.

With `N=C(N)NCCC[C@H](N)C(=O)O` [arginine, L-arginine, reference compound] the “NADPH:NO (moles of NADPH consumed per mole of NO formed)” value (iNOS [5]) was 1.5.

In the case of `CN(CCC[C@H](N)C(=O)O)C(=N)N` [dMA, N^δ-Methyl-L-arginine], the Ki (NOS; binds weakly to the NOS active site) is given as 1400 µM.

For `C=O` [formaldehyde], the Km (Methanol oxidase (MeOX)) is given as 2500 µM.

Work on `c1c[nH]cn1` [imidazole, reference compound] yielded a Kd (iNOS [1]; [8]) of 0.12 to 0.15 mM.

For `CO` [methanol], the Km (Methanol oxidase (MeOX)) is listed as ~2000 µM.

In the case of `CC(C)(C)ONC(=N)NCCC[C@H](N)C(=O)O` [tBOA, N^ω-tert-butyloxy-L-arginine], the kcat (murine iNOS [6]) is reported as 0.005 ± 0.0017 s⁻¹, the Km (murine iNOS [6]; unit printed in cell/text as mM) is reported as 2.7 ± 0.8 mM and the Ki (murine iNOS [2]) is reported as 7.4 ± 4.5 mM.
